Compound activity from PubChem BioAssay.
Shown are actives, neighbours in structure and some others; about 4.1% of the full set was active somewhere.
MrgX1 allo act: human MrgX1 positive allosteric modulation, primary screen | MrgX1-HEK293, Fluo-4 calcium flux, FDSS; active compounds read high | B-score at 10 µM | AID 588675 | 0.63% of 310,000 active | Q96LB2;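 active means plate-corrected calcium response at least 3 library SD above typical, normal starting fluorescence, not activating the receptor alone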;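 further: compound read alongside a low EC10 to EC30 dose of BAM8-22 agonist; peak minus trough fluorescence over baseline measured at the second addition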
MrgX1 antagonist: human MrgX1 receptor antagonism, primary screen; Q96LB2; MRGX1-HEK293 calcium flux, Fluo-4, BAM8-22 antagonism; active compounds read low; B-score at 10 µM; 1.3% of 310,000 active;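 active means calcium-response B-score plate-corrected more than 3 library SD below zero, starting fluorescence within 5 deviations, no agonist response on first addition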;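 further: peak minus trough fluorescence over baseline after final BAM8-22 challenge near maximal dose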
RGS4 pot: RGS4 potentiation or activation; HEK293 M3R/inducible RGS4, carbachol calcium flux Fluo4; active compounds read low; B-score at 10 µM; 0.92% of 310,000 active; AID 463111;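 active means B-score of the integrated calcium signal more than 4 SD below the library mean, with starting fluorescence not abnormally high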;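 further: negative B-score means reduced calcium response which marks RGS4 activation or potentiation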
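Assay system: Inducible-RGS4 HEK293 cells carrying M3 receptor | Schedule: Compound preincubation 20 min at room temperature before agonist | Signal: Kinetic calcium fluorescence imaging with Fluo4-AM dye, 2 µM | Read-out basis: B score from integrated fluorescence ratio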
MrgX1 ag: human MrgX1 receptor agonism, primary screen; AID 588627; B-score at 10 µM; 0.44% of 310,000 active; MrgX1-HEK293 cells, Fluo-4 calcium fluorescence, agonist mode; active compounds read high;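 active means calcium response B-score plate-corrected fluorescence ratio at least 3 library SD, with starting fluorescence B-score inside 5 SD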
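Assay system: MrgX1-expressing HEK293 cells / Amount: fifteen thousand cells per well / Doses: test compound in the initial addition of three / Timing: cells plated overnight, dye loaded 0.5 h 37 °C, 0.5 h room temperature / Technique: kinetic calcium dye fluorescence, Fluo-4 NW / Control set: positive and negative controls per plate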
RGS4 inh: inhibitors of human RGS4. HEK293 M3R/RGS4 inducible, Fluo-4 calcium flux; active compounds read high; triggered by carbachol at its EC20. AID 463165. 0.45% of 310,000 active. B-score at 10 µM;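 active means B-score, a plate-corrected calcium signal, over three deviations above library mean, with baseline fluorescence within five deviations of library mean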;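 further: RGS4 expression induced by doxycycline in cells with stable M3 receptor; B-score is computed from the integrated fluorescence ratio over baseline after carbachol; higher B-score means a larger calcium signal and so more RGS4 inhibition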
Kir21 block: inhibitors of mouse Kir2.1 inward-rectifier potassium channel | HEK293-Kir2.1, FluxOR thallium flux fluorescence; active compounds read low | 0.85% of 310,000 active | AID 1672 | B-score at 10 µM;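 active means fluorescence ratio B-score at or below minus 3 SD of library scores, with starting-brightness B-score within 2 SD, cut at about -4.2 in these data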;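 further: channel flux triggered by added potassium and thallium sulfate stimulus; B-score of peak minus minimum fluorescence over baseline after thallium stimulus; more negative B-score means stronger Kir2.1 block with less thallium influx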
Target sequence (P35561 whole entry, looked up): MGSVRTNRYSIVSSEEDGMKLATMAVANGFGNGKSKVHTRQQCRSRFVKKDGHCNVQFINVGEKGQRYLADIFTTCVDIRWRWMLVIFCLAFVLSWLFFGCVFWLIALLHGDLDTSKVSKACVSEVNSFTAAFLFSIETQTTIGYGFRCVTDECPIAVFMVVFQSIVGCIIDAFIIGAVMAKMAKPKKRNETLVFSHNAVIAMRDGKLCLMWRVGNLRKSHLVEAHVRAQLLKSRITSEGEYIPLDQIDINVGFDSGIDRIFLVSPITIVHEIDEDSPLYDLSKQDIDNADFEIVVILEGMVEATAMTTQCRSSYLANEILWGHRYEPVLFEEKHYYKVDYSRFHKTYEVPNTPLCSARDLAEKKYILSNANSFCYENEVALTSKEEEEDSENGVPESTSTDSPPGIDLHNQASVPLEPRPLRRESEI
MrgX1 allo conf: confirmation of human MrgX1 receptor positive allosteric modulators; activation (ratio percentage), % at 10 µM; shares compounds with MrgX1 allo act; 13% of 1,200 active; AID 602413; MrgX1-HEK293, Fluo-4 calcium fluorescence, FDSS;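 active means ratio at least 3 SD above the weak peptide control, stable starting fluorescence, no direct agonism earlier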;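 further: compound followed by low BAM8-22 agonist challenge near EC20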
HEK293 Ca flux: activity in parental HEK293 cells lacking MrgX1. shares compounds with MrgX1 antagonist. Fluo-4 calcium fluorescence, FDSS. fluorescence ratio F(max-min)/F0 at 10 µM. AID 624111. 2% of 4,000 active;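 active means duplicate-averaged calcium fluorescence ratio at least three times the standard deviation of buffer wells, a nonspecific response in parental cells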
HEK293 Ca counter: activity in parental HEK293 cells without MrgX1; shares compounds with MrgX1 antagonist; AID 624114; fluorescence ratio F(max-min)/F0 at 10 µM; 0.4% of 4,000 active; parental HEK293 calcium flux, Fluo-4 fluorescence ratio; active compounds read high;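 active means calcium fluorescence ratio, averaged over duplicates, at least 3 SD of the buffer-well ratio, meaning a nonspecific response in receptor-free cells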;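 further: untransfected parental HEK293 lacking MrgX1 used as counterscreen for MrgX1 allosteric activators; fluorescence change taken during the second addition on a kinetic imager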
HEK293 Ca cntr2: activity in parental HEK293 cells lacking MrgX1 receptor. 8.7% of 4,000 active. fluorescence ratio F(max-min)/F0 at 10 µM. Fluo-4 calcium fluorescence (FDSS); active compounds read high. shares compounds with MrgX1 antagonist;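 active means calcium fluorescence ratio at least three times the spread of buffer wells, meaning a non-specific response in parental cells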
Active calls of the source: *; i = inactive; x = not tested or not shown.

SMILES	MrgX1 allo act	MrgX1 antagonist	RGS4 pot	MrgX1 ag	RGS4 inh	Kir21 block	MrgX1 allo conf	HEK293 Ca flux	HEK293 Ca counter	HEK293 Ca cntr2
CCOC(=O)[C@H]1[C@H]2COc3ccccc3[C@@H]2N2C(=O)c3cc(Cl)ccc3NC(=O)[C@@]12C	i	i	x	i	x	x	x	x	x	x
CCN(CC)C(=O)c1cc2sc3ccccc3c2s1	9.1*	i	i	i	i	-1.2	i	i	i	i
CCOC(=O)N1CCN(C(=O)Nc2ccccc2)CC1	i	i	i	i	i	0.88	x	x	x	x
Cc1cccc2sc(NC(=O)C3CC3)nc12	i	i	i	i	i	0.92	x	x	x	x
C#CCOCCOCCOCCNc1nc(N2CCN(C(=O)CCCCCCCCCCNC(=O)[C@@H](CCC(=O)O)n3cc(CCCCCN)nn3)CC2)nc(N2CCN(C(=O)CCCCCCCCCCNC(=O)[C@H]([C@@H](C)CC)n3cc(CCCCCN)nn3)CC2)n1	i	i	x	i	x	x	x	x	x	x
COC(=O)c1ccccc1NC(=O)CN(CCc1ccccc1)S(C)(=O)=O	9.5*	i	i	i	i	0.1	i	i	i	i
Cc1cc(SCC(=O)c2ccc(O)c(O)c2)nc2ccccc12	11*	i	i	i	i	-1	i	i	i	i
COc1cccc(-n2c(SCC(N)=O)nnc2-c2c[nH]c3ccccc23)c1	6.9*	i	i	i	i	-0.09	i	i	i	i
CCCNC(=O)/C(=C/c1cn(S(=O)(=O)N(C)C)c2ccccc12)NC(=O)c1ccc(OC)cc1	36*	i	i	i	i	2.1	15%*	i	i	i
O=C(Nc1nccs1)c1cc2c(s1)-c1ccccc1OC2	i	i	i	i	i	1.3	x	x	x	x
CCOc1ccccc1Nc1ccnc2cc(Cl)ccc12	11*	i	i	i	i	0.48	i	i	i	i
C=CCn1c(SCC(=O)c2ccc(OC)cc2)nnc1-c1ccc2c(c1)OCO2	i	i	i	i	i	-2.4	x	x	x	x
COc1ccc(CCNC(=O)CSc2nnc(-c3ccccc3)c3ccccc23)cc1OC	i	i	i	i	i	-0.22	x	x	x	x
CCOC(=O)NC(c1cccc(Cl)c1)C1CCCCCC1=O (centres undefined)	i	i	i	i	i	-0.92	x	x	x	x
O=S(=O)(CC(O)COc1ccc(Br)cc1)c1ccccc1 (centres undefined)	9*	i	i	i	i	-1.4	i	i	i	i
O=C1/C(=C/c2ccccc2)CCC1C1CCCC1 (centres undefined)	i	i	i	i	i	0.05	x	x	x	x
C=CCc1ccccc1Oc1cc(F)nc(N)n1	15*	i	i	i	i	0.26	9.9%*	i	i	i
CC1(C)Oc2ccc(C(=O)NC3CCCC3)cc2N(CC(=O)N2CCOCC2)C1=O	i	i	i	i	i	1.5	x	x	x	x
CCOC(=O)[C@@H]1[C@H]2COc3ccc(Br)cc3[C@@H]2N2C(=O)N(c3cccc(F)c3)C(=O)[C@@]12C	i	i	i	i	i	-0.16	x	x	x	x
CCN1CCN(Cc2ccc(NC(=O)c3cc(NC(=O)c4cncc(-c5cccs5)c4)cc(OC)c3)cc2C(F)(F)F)CC1	i	i	i	i	i	-0.03	x	x	x	x
Cc1c(CC(=O)O)c(=O)oc2c(C)c(OCc3c(F)cccc3Cl)ccc12	13*	i	i	i	i	0.41	i	i	i	i
Cc1cccc(-c2noc(-c3ccc(Cl)cc3[N+](=O)[O-])n2)c1	i	i	i	i	i	0.49	x	x	x	x
